Source: ChEMBL document CHEMBL1158826, “Anti-inflammatory activity of verminoside from Kigelia africana and evaluation of cutaneous irritation in cell cultures and reconstituted human epidermis” (J Nat Prod, 2005)
Active and inactive are the calls of the source. The rule behind the calls is not given here.

Legend:
Homo sapiens [1] = species on record: Homo sapiens; experiment: Antiinflammatory activity against reconstituted human epidermis model assessed as inhibition of IL1alpha release after 72 hrs by ELISA relative to control; assay type: functional; details: Skin epidermis
Summary of the method: (§1)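 Reconstituted human epidermis (0.63 cm2, differentiated from normal human keratinocytes) received 50 µL of PBS solutions applied topically. Concentrations were 1, 2, 3% for extract and 0.25, 0.5, 1% for pure compound. Tissues were held at 37 °C, 5% CO2, with daily medium change. Underlying medium was collected at 24 or 72 h and IL-1α (pg/mL) quantified by ELISA. Controls were PBS and SDS 0.25%. Three independent experiments.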

Skin epidermis = experiment: Effect on morphological changes in reconstituted human epidermis model assessed as induction of tissue degeneration and necrosis after 24 hrs; assay type: functional
Summary of the method: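 Reconstituted epidermis was dosed topically with PBS solutions at 1-3% (extract) or 0.25-1% (compound), with PBS and SDS 0.25% as controls. After 24 or 72 h, tissues were fixed in 10% formalin, dehydrated through ethanol and toluene, and paraffin-embedded. Sections of 5 µm were stained with H&E and examined by light microscopy at 200×.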

Homo sapiens [2] = species on record: Homo sapiens; experiment: Antiinflammatory activity against reconstituted human epidermis model assessed as inhibition of IL1alpha release after 24 hrs by ELISA relative to control; assay type: functional; details: Skin epidermis; summary of the method: as §1
J774.A1 [3] = experiment: Antiinflammatory activity against mouse J774A1 macrophages assessed as inhibition of LPS-induced iNOS expression at 1 mM treated 1 hr before LPS challenge and measured after 24 hrs by Western blot analysis; assay type: functional, cell-based
Summary of the method: (§2)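 J774.A1 cells were given test solutions in PBS (0.01-1 mM) 1 h before and together with LPS (6 × 103 u/mL). After 24 h with LPS, cells were lysed and iNOS protein detected by Western blot with densitometry. Results are % inhibition versus LPS alone, from 3-6 independent experiments in triplicate. One-way ANOVA.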

J774.A1 [4] = experiment: Cytotoxicity against mouse J774A1 macrophages grown in monolayers by MTT assay; assay type: cell-based
Summary of the method: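 Monolayer J774.A1 cells were exposed to test solutions in PBS, 0.01-1 mM for pure compounds and 1-1000 µg/mL for extract. Viability was read by MTT assay and expressed as % of PBS-treated controls. Experiments were repeated at least three times with three or more observations each. ANOVA with Bonferroni.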

J774.A1 [5] = experiment: Antiinflammatory activity against mouse J774A1 macrophages assessed as inhibition of LPS-induced iNOS expression pretreated for 1 hr before LPS challenge and measured after 24 hrs by Western blot analysis; assay type: functional, cell-based; summary of the method: as §2
J774.A1 [6] = experiment: Antiinflammatory activity against mouse J774A1 macrophages assessed as inhibition of LPS-induced NO release pretreated for 1 hr before LPS challenge measured after 24 hrs by Griess method; assay type: functional, cell-based
Summary of the method: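 Nitrite measured in medium by Griess reaction 24 h after LPS (6 × 103 u/mL). J774.A1 cells plated at 1.5 × 106 in P60 plates. Test solutions in PBS (0.01-1 mM) were added 1 h before and again together with LPS. Nitrite was read against a sodium nitrite standard curve in culture medium. Inhibition is given as % versus LPS-only cells. At least 3 independent experiments, 3 replicates each.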

[7] = Cytotoxicity against reconstituted human epidermal cells assessed as cell viability after 72 hrs by MTT assay; assay type: cell-based
Summary of the method: (§3)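 Epidermis tissues were dosed topically with 50 µL of PBS solutions (extract 1-3%, compound 0.25-1%) in duplicate and kept at 37 °C, 5% CO2 for 24 or 72 h, with medium changed daily. Controls were PBS pH 7.2 and SDS 0.25%. After washing, MTT (0.5 mg/mL) was added for 3 h at 37 °C and OD read at 570 nm. Results are % viability versus PBS-treated epidermis.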

[8] = Cytotoxicity against reconstituted human epidermal cells assessed as cell viability after 24 hrs by MTT assay; assay type: cell-based; summary of the method: as §3

CCCCCCCCCCCCOS(=O)(=O)[O-].[Na+]
Activity (Homo sapiens [1]): 110 pg/mL | Activity (Skin epidermis): Active | Activity (Homo sapiens [2]): 250 pg/mL

C[C@@H]1O[C@@H](O[C@@H]2[C@@H](O)[C@H](OCCc3ccc(O)c(O)c3)O[C@H](CO)[C@H]2OC(=O)/C=C/c2ccc(O)c(O)c2)[C@H](O)[C@H](O)[C@H]1O [ACETOSIDE]
Activity (J774.A1 [3]): Active | EC50 (J774.A1 [4]): 490 µM

O=C(/C=C/c1ccc(O)c(O)c1)O[C@@H]1C2C=CO[C@H](O[C@@H]3O[C@H](CO)[C@@H](O)[C@H](O)[C@H]3O)C2[C@]2(CO)O[C@H]12 (some centres undefined) [VERMINOSIDE]
Activity (J774.A1 [5]): Dose-dependent effect | Activity (J774.A1 [6]): Dose-dependent effect | Activity [7]: Non-toxic | Activity [8]: Non-toxic
